Bioassay records from PubChem.
FLuc act counter: firefly luciferase counter-screen for stimulation assays. P08659. ATPlite luciferase biochemical, luminescence, 10 min; 0 = ATP-free wells, 1 = DMSO control. activation factor at 10 µM. 200,000 tested, under 10 active;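 active = luciferase activation factor, scaled between plate controls, of at least 2 with compound at 10 µM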
Target sequence (P08659 whole entry, looked up): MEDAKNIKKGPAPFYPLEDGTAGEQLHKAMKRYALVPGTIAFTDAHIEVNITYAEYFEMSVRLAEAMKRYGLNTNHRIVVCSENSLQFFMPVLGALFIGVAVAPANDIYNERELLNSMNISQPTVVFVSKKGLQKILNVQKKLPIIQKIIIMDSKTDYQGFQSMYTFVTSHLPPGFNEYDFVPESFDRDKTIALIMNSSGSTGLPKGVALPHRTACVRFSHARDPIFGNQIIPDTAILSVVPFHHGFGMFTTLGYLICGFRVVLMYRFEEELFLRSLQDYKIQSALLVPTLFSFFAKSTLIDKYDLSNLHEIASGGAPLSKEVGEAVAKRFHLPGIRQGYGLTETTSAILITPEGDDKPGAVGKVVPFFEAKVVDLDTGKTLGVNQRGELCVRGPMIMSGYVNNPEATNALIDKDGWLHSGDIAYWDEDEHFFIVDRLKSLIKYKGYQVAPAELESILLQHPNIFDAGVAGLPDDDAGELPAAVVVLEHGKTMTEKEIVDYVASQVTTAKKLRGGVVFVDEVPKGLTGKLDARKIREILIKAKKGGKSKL
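System: cell-free luciferase reagent; medium: PBS as buffer for the ATP substrate; doses: test compounds dosed from 2 mM stocks in 100% DMSO; incubation: 10 min, room temperature; measured by: luminescence from luciferase reaction; read-out: luciferase activation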
PPC-1+TRAIL kill: kills PPC-1 cancer cells in the presence of TRAIL | PPC-1 cells + TRAIL, ATPLite viability luminescence | cell killing (% activity), % at 4 µM or 5 µM | 220,000 tested, 0.41% active | AID 1443;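 active = cell killing above 50% in the first pass at 4 µM, then a duplicate retest at 5 µM averaging 50% or more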;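 also: plate controls were cells with TRAIL plus DMSO for no effect and medium-only wells lacking cells for full effect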
hiPSC survival: increases survival of single human iPS cells; hiPSC single-cell survival, ATPlite luminescence; 100% = ROCK inhibitor wells, 0% = DMSO; survival enhancement, % at 20 µM; 360,000 tested, 0.044% active; in the data active = survival enhancement above about 18%;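 also: cells exposed to compounds for 16 hours before the ATP read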
FLuc inh counter: Photinus pyralis luciferase inhibition counter-screen; ATPLite firefly luciferase biochemical luminescence, 10 min; P08659; 200,000 tested, 1.5% active; inhibition, % at 10 µM;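 active = inhibition above about 50% when tested at 10 µM, limit read from the data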
beta cell repl: induces beta-cell replication in MIN6 cells; proliferation, % at 10 µM; MIN6 cells proliferation, ATPlite luminescence, 48 h; cells starved in 0.2% serum; 100% = growth in 10% serum; 330,000 tested, 0.29% active;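 active = compounds whose signal lies at least 3.5 SD above the mean of all wells on their plate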;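 also: 0% = DMSO-treated cells in low-serum medium and 100% = 10% serum control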
TRAIL sens C8: caspase-8 TRAIL sensitization; NB7+C8 cells + TRAIL, ATPlite viability luminescence; inhibition (viability loss, TRAIL sensitization), % at 10 µM; 360,000 tested, 1% active;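 active = compounds causing at least 50% loss of cell viability in the single-dose screen, relative to plate controls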
Active calls of the source: *; · = no result shown. Compounds with a hit are over-represented: about 1.8% of the library has one in this group of screens.

SMILES | FLuc act counter | PPC-1+TRAIL kill | hiPSC survival | FLuc inh counter | beta cell repl | TRAIL sens C8
COC(=O)c1sc(NC(=O)c2cc(-c3ccccc3)nc3ccccc23)c(C#N)c1C | 1 | 17.4 | 0.1 | 2.6 | -5.0 | 52.2*
O=c1c2ccccc2nc(N/N=C/c2ccc(O)cc2)n1O | 0.1 | 1.8 | -2.9 | 93.8* | -5.0 | 61.8*
COc1ccc(C(=O)O/N=C(\N)c2ccccc2)cc1 | · | · | -0.4 | · | -5.2 | 84.9*
OC(c1cc(-c2cccc(Cl)c2)nc2ccccc12)C1CCCCN1 (centres undefined) | · | · | -3.3 | · | · | 67.0*
Cc1c(C(=O)NC2=NCCS2)oc2ccccc12 | 0.5 | 22.5 | -2.1 | 51.0* | -4.2 | 25.2
Cc1ccc(-c2ccc(OCC(=O)N3CCOCC3)cc2)cc1 | 0.8 | 25.8 | -2.5 | 18.8 | -1.7 | -1.5
CC(=O)Oc1ccc2c(=O)c(/C=N/c3cc(=O)[nH]c(=S)[nH]3)coc2c1 | · | 8.5 | -0.1 | · | -1.5 | -25.6
O=C(Nc1ccc(Br)cc1F)c1ccc2nsnc2c1 | · | · | 0.1 | · | -0.3 | 4.3
CCN1CCN(c2ccc(S(=O)(=O)N3CCOCC3)cc2NC(=O)/C=C/c2ccc([N+](=O)[O-])cc2)CC1 | · | · | -0.3 | · | -6.7 | 53.5*
COc1ccc(CCNC(=O)c2ccc3c(c2)OCCO3)cc1 | 0.5 | 24.0 | 1.8 | 47.6 | -2.8 | 16.4
CN(C)c1ccc(NC(=O)Oc2ccccc2)cc1 | 0.3 | -25.5 | -0.4 | 74.0* | -0.7 | -0.6
COc1ccc(-c2nc(SCC(=O)N(CC(C)C)c3c(N)n(Cc4ccccc4)c(=O)[nH]c3=O)n[nH]2)cc1 | · | · | 0.0 | · | -3.0 | 51.1*
Cc1cc(C(=O)O/N=C(\N)c2ccc(C(C)(C)C)cc2)no1 | · | 11.8 | -0.6 | · | -1.4 | 7.9
CC1(Cc2ccc(F)cc2)C(=O)Nc2ccc(-c3cccnc3)cc21 (centres undefined) | · | · | -2.5 | · | · | -2.5
COc1ccc2oc(C(=O)c3ccccc3)c(N)c2c1 | 0.8 | 5.2 | · | 16.7 | -2.1 | ·
Oc1c(CN2CCOCC2)cc(COCc2ccccc2)c2cccnc12 | 1.1 | 55.3* | 10.4 | -5.3 | · | 53.0*
O=C(Cn1ncc(Cl)c(Cl)c1=O)N1CCc2ccccc21 | 1 | 31.3 | 0.0 | 4.6 | · | 96.2*
CC(C)Cc1cc(C(=O)Nc2sc3c(c2C#N)CCC3)no1 | 1 | 0.0 | 6.4 | -1.6 | 0.0 | -3.0
CCN(CC)c1ccc(C2Nc3cccc4cccc(c34)N2)cc1 | · | · | -0.5 | · | -5.0 | 15.4
COc1ccc(-c2nnc(SCC(=O)c3[nH]c(C)c(C(C)=O)c3C)o2)cc1 | 1 | 10.1 | 0.7 | -3.9 | 0.0 | 48.4*
O=C1C(=O)c2cccnc2-c2ncccc21 | · | · | 7.9 | · | · | 96.0*
CN(C)CC(O)c1ccc(C=Cc2ccc(Cl)cc2)cc1 (centres undefined) | · | · | -5.4 | · | · | 89.0*
COC(=O)Cc1c(C)nc2nc(-c3ccccc3)[nH]n2c1=O | 0.9 | 15.7 | 8.2 | 5.9 | -1.4 | 1.4
COC(=O)CC1C(=O)NCCN1C(=O)NC1CCCCC1 (centres undefined) | 1.1 | 14.5 | 2.2 | -7.4 | -2.1 | -6.1
COc1cc(C=c2c3ccccc3n3c2cc(-c2ccccc2)[n+]3C)cc(OC)c1OC | · | · | -3.1 | · | · | 20.6
SMILES | FLuc act counter | PPC-1+TRAIL kill | hiPSC survival | FLuc inh counter | beta cell repl | TRAIL sens C8
O=C(Nc1ccc2c(c1)OCO2)Nc1ccccn1 | 0.5 | 33.3 | -2.9 | 50.0* | -0.8 | 28.5
Cc1ccc(Nc2nc(CSc3nnc(-c4ccccc4)n3C)cs2)cc1 | 0.1 | 45.1 | -3.6 | 85.8* | -5.7 | 50.1*
Cc1ccc(C(=O)NCCc2ccccc2)cc1 | · | · | -0.4 | · | -4.7 | 63.8*
Cc1ccc(C)c(S(=O)(=O)Nc2nc3ccc(S(N)(=O)=O)cc3s2)c1 | 1 | 4.2 | -0.8 | -2.6 | -2.1 | -4.0
N#CCSc1ccc(-c2nc3ccccc3[nH]2)cn1 | 0.4 | 32.5 | -0.7 | 58.3* | -3.5 | 18.0
CCOc1cccc(C(=O)Nc2cc(C)ccc2NC(=O)c2ccco2)c1 | · | · | 0.8 | · | -2.0 | -1.7
CCOC(=O)c1cc(=O)n2[nH]c(-c3ccc(C)cc3)cc2n1 | 0.8 | 21.8 | 7.2 | 22.0 | 0.0 | 1.6
O=C(CNC(=O)c1ccccc1Br)N/N=C/c1cc(Br)ccc1O | 1.1 | 28.1 | 2.9 | -5.4 | -4.3 | 43.2
O=C(NCc1nc2ccccc2[nH]1)C1=C[C@H](c2coc3ccccc3c2=O)C[C@H](OCCCCO)O1 | · | · | 1.3 | · | -1.7 | -7.6
O=P(O)(CCCCP(=O)(O)CCc1ccccc1)CCc1ccccc1 | 1 | -5.6 | · | -4.0 | · | ·
COc1ccc(-c2nsc3c(N4CCCC4)ncnc23)cc1 | 0.1 | 5.2 | -5.3 | 86.3* | -5.2 | 80.8*
Cc1ccc(-c2nc(-c3ccccn3)no2)cc1[N+](=O)[O-] | · | 33.7 | -0.7 | · | -3.5 | 52.0*
Cc1nc(-c2ccccc2Cl)sc1C(=O)/C=C/N(C)C | 1 | 2.0 | 0.2 | 2.7 | -3.4 | 13.3
CN(CC(=O)Nc1ccc(Cl)c(Cl)c1)C(=O)CNC(=O)Cc1ccccc1 | · | · | -0.3 | · | -4.0 | -12.1
O=C(COc1ncnc2cc(Cl)ccc12)c1ccccc1 | · | 3.2 | -0.3 | · | -2.6 | -2.9
Cc1ccnc(NC(=O)c2ccc3c(c2)C(=O)N(CC2CCCO2)C3=O)c1 (centres undefined) | 0.4 | 27.5 | -2.5 | 56.2* | -0.3 | 6.7
COc1cccc(OC)c1C(=O)NC(=S)Nc1ccc2c(c1)OCCO2 | 0.9 | -0.1 | 0.6 | 10.6 | 1.3 | 2.6
CC(=O)Nc1nc2ccccc2n1CCOc1ccccc1 | 1 | 42.1 | -1.7 | -1.3 | -1.5 | 52.4*
Cc1nc2nc(-c3ccc(Cl)cc3)[nH]n2c(=O)c1C | 0.3 | 40.4 | · | 66.3* | · | ·
O=C(Nc1ccc(Br)cc1)C1CCN(c2cnccn2)CC1 | · | · | 0.1 | · | 4.4 | 18.3
CC1CCC(C(C)C)C(OC(=O)Cn2c(-c3ccc(Cl)cc3)[n+](C)c3ccccc32)C1 (centres undefined) | · | 48.7 | -0.6 | · | -5.7 | 51.4*
Cc1ccc(C2CC(c3cccs3)=NN2C(=O)CCl)cc1 (centres undefined) | · | · | 0.0 | · | -6.1 | 77.4*
CC(=O)Oc1ccc(OC(C)=O)c2c1CC(C)=C(C)C2 | · | -4.0 | 0.4 | · | -6.8 | 22.6
COc1cc(C(=O)N2CCCCC2c2cc(C(=O)NCc3cccnc3)no2)cc(OC)c1C (centres undefined) | · | · | 0.7 | · | · | -5.6
COc1cc(CCNC2=CC(=O)c3ncccc3C2=O)ccc1O | · | · | -2.1 | · | · | 57.8*
CCn1c(SCC(=O)Nc2ccccc2)nc2c(c1=O)SCC2 | · | · | 2.1 | · | · | -9.1
CCN1CCN(Cc2ccc(NC(=O)c3cc(NC(=O)c4cncc(-c5cccs5)c4)cc(OC)c3)cc2C(F)(F)F)CC1 | · | · | -4.2 | · | -8.6 | 84.7*
COc1cccc(Cn2c(NCc3cccnc3)nc3c2c(=O)n(C)c(=O)n3C)c1 | 1 | 39.4 | -1.0 | 4.3 | -0.6 | 82.0*
